Measured values published in ChEMBL document CHEMBL2157988, “Isolation, characterization and cytotoxic activity of benzophenone glucopyranosides from Mahkota Dewa (Phaleria macrocarpa (Scheff.) Boerl)” (Bioorg Med Chem Lett, 2012).
The source made the active and inactive calls. The rule behind the calls is not given here.

Key:
Type in all cases: functional, cell-based
[1] = Cytotoxicity against human EC109 cells after 72 hrs by SRB assay; conditions: ECa-109, 72 h
Procedure, shortened: (§1)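 Cells in DMEM with 10% FBS and 1% penicillin/streptomycin; log-phase cells trypsinized and seeded at 5000 cells/well. DMSO stocks diluted 1000-fold in medium (<0.1% DMSO); final 100 down to 1.5625 μM in twofold steps, 72 h. Fixed with 50% TCA, stained 0.4% SRB, solubilized in 10 mM Tris base pH 10.5, OD 515 nm; IC50 calculated.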

PC-3 = test: Cytotoxicity against human PC3 cells after 72 hrs by SRB assay; conditions: PC-3, 72 h; procedure, shortened: as §1
[2] = Cytotoxicity against human EC9706 cells after 72 hrs by SRB assay; conditions: EC9706, 72 h; procedure, shortened: as §1
MGC-803 [3] = test: Cytotoxicity against human MGC803 cells after 72 hrs by SRB assay; conditions: MGC-803, 72 h; procedure, shortened: as §1
MGC-803 [4] = test: Cytotoxicity against human L-NAC-pretreated MGC803 cells incubated 2 hr post-L-NAC addition measured after 72 hrs by SRB assay
Procedure, shortened: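 MGC-803 cells in DMEM/10% FBS, seeded 5000 cells/well, preincubated with or without 5 mM L-NAC (ROS scavenger) for 2 h before compound addition. Compound final 100 to 1.5625 μM (twofold series, <0.1% DMSO), 72 h. SRB readout after TCA fixation, OD 515 nm; IC50 (50% cell death) calculated.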

Compound: CCCC(=O)OC[C@H]1O[C@@H](Oc2cc(OC)cc(OC(=O)CCC)c2C(=O)c2ccc(OC(=O)CCC)cc2)[C@H](OC(=O)CCC)[C@@H](OC(=O)CCC)[C@@H]1OC(=O)CCC
- IC50 [1]: > 100 µM
- IC50 (PC-3): > 100 µM
- IC50 [2]: > 100 µM
- IC50 (MGC-803 [3]): > 100 µM

Compound: COc1cc(OC(=O)c2ccc(Cl)cc2)c(C(=O)c2ccc(OC(=O)c3ccc(Cl)cc3)cc2)c(O[C@@H]2O[C@H](COC(=O)c3ccc(Cl)cc3)[C@@H](OC(=O)c3ccc(Cl)cc3)[C@H](OC(=O)c3ccc(Cl)cc3)[C@H]2OC(=O)c2ccc(Cl)cc2)c1
- IC50 [1]: > 100 µM
- IC50 (PC-3): > 100 µM
- IC50 [2]: > 100 µM
- IC50 (MGC-803 [3]): > 100 µM

Compound: COc1cc(OCCCBr)c(C(=O)c2ccc(OCCCBr)cc2)c(O[C@@H]2O[C@H](CO)[C@@H](O)[C@H](O)[C@H]2O)c1
- IC50 [1]: 23.1 µM
- IC50 (PC-3): 40 µM
- IC50 [2]: 31.3 µM
- IC50 (MGC-803 [3]): 53.8 µM

Compound: COc1cc(OCCCN2CCCCC2)c(C(=O)c2ccc(OCc3ccccc3)cc2)c(OCc2ccccc2)c1
- Activity (MGC-803 [4]): Active
- IC50 [1]: 5.14 µM
- IC50 (PC-3): 3.47 µM
- IC50 [2]: 4.97 µM
- IC50 (MGC-803 [3]): 3.12 µM

Compound: C=CCOc1ccc(C(=O)c2c(OCC=C)cc(OC)cc2O[C@@H]2O[C@H](CO)[C@@H](O)[C@H](O)[C@H]2O)cc1
- IC50 [1]: > 100 µM
- IC50 (PC-3): > 100 µM
- IC50 [2]: > 100 µM
- IC50 (MGC-803 [3]): > 100 µM

Compound: COc1cc(OC(C)=O)c(C(=O)c2ccc(OC(C)=O)cc2)c(O[C@@H]2O[C@H](COC(C)=O)[C@@H](OC(C)=O)[C@H](OC(C)=O)[C@H]2OC(C)=O)c1
- IC50 [1]: 50.7 µM
- IC50 (PC-3): 34.1 µM
- IC50 [2]: 86.1 µM
- IC50 (MGC-803 [3]): 47.3 µM

Compound: COc1cc(OCc2ccccc2)c(C(=O)c2ccc(OCc3ccccc3)cc2)c(O[C@@H]2O[C@H](CO)[C@@H](O)[C@H](O)[C@H]2O)c1
- IC50 [1]: 22.7 µM
- IC50 (PC-3): 28.9 µM
- IC50 [2]: 41.1 µM
- IC50 (MGC-803 [3]): 44.3 µM

Compound: COc1cc(OCC2CO2)c(C(=O)c2ccc(OCC3CO3)cc2)c(O[C@@H]2O[C@H](CO)[C@@H](O)[C@H](O)[C@H]2O)c1 (stereo partly drawn)
- IC50 [1]: > 100 µM
- IC50 (PC-3): > 100 µM
- IC50 [2]: > 100 µM
- IC50 (MGC-803 [3]): > 100 µM

Compound: COc1cc(OCCCBr)c(C(=O)c2ccc(OCc3ccccc3)cc2)c(OCc2ccccc2)c1
- IC50 [1]: > 100 µM
- IC50 (PC-3): > 100 µM
- IC50 [2]: > 100 µM
- IC50 (MGC-803 [3]): > 100 µM

Compound: CCCCOc1ccc(C(=O)c2c(OCCCC)cc(OC)cc2O[C@@H]2O[C@H](CO)[C@@H](O)[C@H](O)[C@H]2O)cc1
- IC50 [1]: 29 µM
- IC50 (PC-3): 32 µM
- IC50 [2]: 41.8 µM
- IC50 (MGC-803 [3]): 49.2 µM

Compound: COc1cc(O)c(C(=O)c2ccc(OCc3ccccc3)cc2)c(OCc2ccccc2)c1
- IC50 [1]: > 100 µM
- IC50 (PC-3): > 100 µM
- IC50 [2]: > 100 µM
- IC50 (MGC-803 [3]): > 100 µM

Compound: COc1cccc(COc2ccc(C(=O)c3c(OCc4cccc(OC)c4)cc(OC)cc3O[C@@H]3O[C@H](CO)[C@@H](O)[C@H](O)[C@H]3O)cc2)c1
- IC50 [1]: 12.3 µM
- IC50 (PC-3): 6.92 µM
- IC50 [2]: 20.9 µM
- IC50 (MGC-803 [3]): 18.4 µM

Compound: COc1cc(O)c(C(=O)c2ccc(O)cc2)c(O[C@@H]2O[C@H](CO)[C@@H](O)[C@H](O)[C@H]2O)c1 [MAHKOSIDE A]
- IC50 [1]: > 100 µM
- IC50 (PC-3): > 100 µM
- IC50 [2]: > 100 µM
- IC50 (MGC-803 [3]): > 100 µM

Compound: COc1cc(OC)c(C(=O)c2ccc(O)cc2)c(O[C@@H]2O[C@H](CO)[C@@H](O)[C@H](O)[C@H]2O)c1
- IC50 [1]: > 100 µM
- IC50 (PC-3): > 100 µM
- IC50 [2]: > 100 µM
- IC50 (MGC-803 [3]): > 100 µM

Compound: CCOc1ccc(C(=O)c2c(OCC)cc(OC)cc2O[C@@H]2O[C@H](CO)[C@@H](O)[C@H](O)[C@H]2O)cc1
- IC50 [1]: > 100 µM
- IC50 (PC-3): > 100 µM
- IC50 [2]: > 100 µM
- IC50 (MGC-803 [3]): > 100 µM

Compound: COc1cc(O)c(C(=O)c2ccc(O)cc2)c(O[C@@H]2O[C@H](COC(C)=O)[C@@H](O)[C@H](O)[C@H]2O)c1 [MAHKOSIDE B]
- IC50 [1]: > 100 µM
- IC50 (PC-3): > 100 µM
- IC50 [2]: > 100 µM
- IC50 (MGC-803 [3]): > 100 µM

Compound: COc1cc(OC(=O)c2ccccc2)c(C(=O)c2ccc(OC(=O)c3ccccc3)cc2)c(O[C@@H]2O[C@H](COC(=O)c3ccccc3)[C@@H](OC(=O)c3ccccc3)[C@H](OC(=O)c3ccccc3)[C@H]2OC(=O)c2ccccc2)c1
- IC50 [1]: > 100 µM
- IC50 (PC-3): > 100 µM
- IC50 [2]: > 100 µM
- IC50 (MGC-803 [3]): > 100 µM

Compound: COc1ccc(COc2ccc(C(=O)c3c(OCc4ccc(OC)cc4)cc(OC)cc3O[C@@H]3O[C@H](CO)[C@@H](O)[C@H](O)[C@H]3O)cc2)cc1
- IC50 [1]: 17.1 µM
- IC50 (PC-3): 11.7 µM
- IC50 [2]: 20.5 µM
- IC50 (MGC-803 [3]): 28.2 µM
